Measurements from ChEMBL document CHEMBL1131461 (J Med Chem, 1998).
Positions count from the first letter of the chain named.

Experiments:
[1] = molecular target: T1, Muscarinic acetylcholine receptor M1 (Rattus norvegicus, UniProt P08482); assay: Binding affinity for muscarinic acetylcholine receptor M1 using [3H]pirenzepine (Pz) radioligand in rat hippocampus membranes.; format: cell membranes
T1 sequence (P08482 whole entry): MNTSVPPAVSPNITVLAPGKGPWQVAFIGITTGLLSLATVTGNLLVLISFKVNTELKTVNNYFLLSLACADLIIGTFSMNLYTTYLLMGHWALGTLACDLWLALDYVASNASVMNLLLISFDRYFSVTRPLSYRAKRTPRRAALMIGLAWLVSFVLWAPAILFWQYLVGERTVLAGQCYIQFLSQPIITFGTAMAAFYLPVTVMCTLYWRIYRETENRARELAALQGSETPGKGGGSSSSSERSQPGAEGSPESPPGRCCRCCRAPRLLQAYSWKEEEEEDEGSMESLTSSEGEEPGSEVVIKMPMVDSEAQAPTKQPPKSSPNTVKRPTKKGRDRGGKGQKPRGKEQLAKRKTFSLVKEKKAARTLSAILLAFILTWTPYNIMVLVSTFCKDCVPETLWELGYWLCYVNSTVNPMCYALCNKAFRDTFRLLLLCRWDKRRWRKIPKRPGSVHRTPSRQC

Mus musculus [2] = assay: Intraperitoneal dose of 10 mg/Kg was tested for salivation in mice expressed as score.; format: functional
Procedure, shortened: (§1)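 Male Cr1:CF1RBR mice, 20–30 g, in groups of five. Compound dissolved in distilled water, given ip at 10 mg/kg. Salivation and tremor scored 30 min after dosing on a 0–2 scale (0 = no effect, 1 = moderate, 2 = marked).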

[3] = molecular target: T1, Muscarinic acetylcholine receptor M1; assay: Binding affinity for muscarinic acetylcholine receptor M1 using [3H]oxotremorine-M (Oxo-M) radioligand in rat hippocampus membranes; format: cell membranes, Membrane
Mus musculus [4] = assay: Compound at an intraperitoneal dose of 10 mg/Kg was tested for salivation in mice expressed as score; format: functional; procedure, shortened: as §1
[5] = molecular target: T2, Muscarinic acetylcholine receptor M1 (Homo sapiens, UniProt P11229); assay: Effective concentration required for stimulation of phosphoinositol (PI) hydrolysis in the A9 L cell line transfected with the Muscarinic acetylcholine receptor M1.; format: functional, cell-based, A9L
T2 sequence (P11229 whole entry): T1 sequence (P08482 whole entry) with V5A, S254T, S309P, K320R, G337A, V413I

Mus musculus [6] = assay: Compound at an intraperitoneal dose of 10 mg/Kg was tested for salivation in mice expressed as score; 2=Marked salivation or tremor; format: functional; procedure, shortened: as §1
Mus musculus [7] = assay: Compound at an intraperitoneal dose of 10 mg/Kg was tested for salivation in mice expressed as score; 1=Moderate salivation or tremor; format: functional; procedure, shortened: as §1

Compound	IC50 [1] [nM]	Score (Mus musculus [2])	IC50 [3] [nM]	Score (Mus musculus [4])	EC50 [5] [nM]	Score (Mus musculus [6])	Score (Mus musculus [7])
c1nsnc1OC1CN2CCC1CC2 (configuration not stated)	833	0	537				
CCCCCSc1nsnc1OC1CN2CCC1CC2 (stereo in doubt; 18g)	2.7		1.4	1.2	136		
CCCCCSc1nsnc1OC1CN2CCC1CC2 (stereo in doubt; 18f)	3.7	0	6.4				
CCCSc1nsnc1OC1CN2CCC1C2 (stereo in doubt; 26)	4.4		0.76		1.9	2	
CCCCCCSc1nsnc1OC1CN2CCC1CC2 (configuration not stated)	28.4		7.6		225		1
CCCSc1nsnc1C1CN2CCC1C2 (stereo in doubt; 41)			0.6				
Clc1nsnc1OC1CN2CCC1CC2 (configuration not stated)	63.5	0	98.5				
CCCCOc1nsnc1OC1CCN(C)C1 (configuration not stated)	44	0	42				
CCCCOc1nsnc1OC1CN2CCC1CC2 (configuration not stated)	42.3		10.7	0.4	102		
CCCCCCOc1nsnc1OC1CN2CCC1CC2 (configuration not stated)	42		11.7	0.2	259		
CCCCOc1nonc1OC1CN2CCC1CC2 (configuration not stated)	91	0	252				
CSc1nsnc1OC1CN2CCC1CC2 (configuration not stated)	42.5		17.5	0.4			
CCCSc1nsnc1C1CN2CCC1C2 (stereo in doubt; 40)			5.8				
CCCCSc1nsnc1OC1CN2CCC1CC2 (configuration not stated)	5		2.5		22.3		1
CCSc1nsnc1OC1CN2CCC1CC2 (configuration not stated)	20	0	6.5				
CCCCOc1nsnc1OCCN(C)C	68.5	0	67.5				
CSCCc1nsnc1OC1CN2CCC1CC2 (configuration not stated)	66	0	58.7				
CCCCOc1nccnc1OC1CN2CCC1CC2 (configuration not stated)	22.3	0	38.2				

Compound	IC50 [1] [nM]	Score (Mus musculus [2])	IC50 [3] [nM]	Score (Mus musculus [4])	EC50 [5] [nM]	Score (Mus musculus [6])	Score (Mus musculus [7])
CCCCCSc1nsnc1OC1CN2CCC1CC2 (stereo in doubt; 18e)	9		4.4	0.6	433		
CCCCOc1nsnc1OC1CCNC1 (configuration not stated)	361	0	158		4870		
CCCSc1nsnc1OC1CN2CCC1C2 (stereo in doubt; 32)	66.7		5.5	1.8	162		
CCOc1nsnc1OC1CN2CCC1CC2 (configuration not stated)	65.5	0	20				
CCCSc1nsnc1OC12CCCN(CC1)C2 (configuration not stated)	6.8	0	5.2				
CCCSc1nsnc1O[C@@H]1CC2CCN(C2)C1 (stereo in doubt; 27)	7		2.8	0.2			
CCCCOc1nsnc1OCC[N+](C)(C)C	41	0	36				
CCCCCCOc1nsnc1C1=CCCN(C)C1 [XANOMELINE]		0					
COc1nsnc1OC1CN2CCC1CC2 (configuration not stated)	155	0	201				
CCCCOc1nsnc1OC1CNC1		0	105		6200		
CCCSc1nsnc1OC1CN2CCCC1C2 (stereo in doubt; 28)	0.55		0.38		1	2	
CCSCc1nsnc1OC1CN2CCC1CC2 (configuration not stated)	79	0	66.5				
CCCSc1nsnc1OC1CN2CCCC1C2 (stereo in doubt; 34)	33	0	179				
CCCSc1nsnc1OC1CN2CCC1CC2 (configuration not stated)	21		2.9	0.8	431		
CC(=O)OC1CN2CCC1CC2 (configuration not stated) [ACECLIDINE]						2	
CCCOc1nsnc1OC1CN2CCC1CC2 (configuration not stated)	44.5	0	12.5				
CCCCCOc1nsnc1OC1CN2CCC1CC2 (configuration not stated)	47.7	0	12.7		165		
CCCSc1nsnc1O[C@@H]1CC2CCN(C2)C1 (stereo in doubt; 33)	20	0	15				
